Results as given in ChEMBL document CHEMBL2321752, “A potent and highly efficacious Bcl-2/Bcl-xL inhibitor” (J Med Chem, 2013).
The source made the active and inactive calls. The rule behind the calls is not given here.

Legend:
[1] = test system: NCI-H1963; assay: Cytotoxicity against human NCI-H1963 cells assessed as growth inhibition after 4 days by WST assay; format: functional, cell-based; details: NCI-H1963, 96 h
In short: (§1)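 Human small-cell lung cancer line from ATCC, kept in RPMI-1640 with 10% FBS. Cells were exposed to serial compound concentrations for 4 days. WST-8 dye was then added for a further 1–2 h and absorbance read at 450 nm. IC50 was derived from absorbance of treated versus untreated cells. At least three independent experiments per cell line; standard deviation reported.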

[2] = test system: NCI-H187; assay: Cytotoxicity against human NCI-H187 cells assessed as growth inhibition after 4 days by WST assay; format: functional, cell-based; details: NCI-H187, 96 h; in short: as §1
[3] = test system: NCI-H1417; assay: Cytotoxicity against human NCI-H1417 cells assessed as growth inhibition after 4 days by WST assay; format: functional, cell-based; details: NCI-H1417, 96 h; in short: as §1
[4] = target: Bcl-2-like protein 1 (Homo sapiens, UniProt Q07817); assay: Binding affinity to BCL-XL (unknown origin) after 2 hrs by fluorescence polarization assay
In short: (§2)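 Competitive FP binding assay. Preformed protein/fluorescent probe complexes were used at 1.5/1 nM for Bcl-2, 10/2 nM for Bcl-xL and 20/2 nM for Mcl-1. These were mixed with serially diluted inhibitor and shaken gently for 2 h at room temperature before millipolarization was read. IC50 came from nonlinear regression, and Ki was calculated from IC50.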

[5] = target: Apoptosis regulator Bcl-2 (Homo sapiens, UniProt P10415); assay: Binding affinity to BCL2 (unknown origin) after 2 hrs by fluorescence polarization assay; in short: as §2
[6] = Cytotoxicity against human NCI-H146 cells assessed as growth inhibition after 4 days by WST assay; format: functional, cell-based; details: NCI-H146, 96 h
[7] = test system: Mus musculus; assay: Toxicity in SCID mouse assessed as weight loss at 15 mg/kg, iv administered 5 days per week for 2 weeks relative to control; format: organism-based; parameters: dose 15 mg/kg, route intravenous; details: in vivo
In short: (§3)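 Tolerability run in non-tumor-bearing SCID mice. Compound given intravenously at 15 or 25 mg/kg, daily, 5 days a week for 2 weeks. Weight loss and other signs of toxicity were followed during and after treatment, and the maximum tolerated dose was set from weight loss.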

[8] = test system: NCI-H146; assay: Antitumor activity against human NCI-H146 cells xenografted in SCID mouse assessed as tumor regression at 15 mg/kg, iv administered 5 days per week for 2 weeks; format: functional, organism-based; parameters: dose 15 mg/kg
In short: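 H146 cells (5×10^6, with Matrigel) implanted subcutaneously on the dorsal side of SCID mice, one tumor per mouse. Mice with tumors of 100–150 mm³ were randomized into groups of 8, mean volume 126 mm³. Vehicle or compound given intravenously at 15 mg/kg, daily, 5 days/week for 2 weeks. Tumor volume was followed over time.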

[9] = Toxicity in iv dosed SCID mouse assessed as weight loss administered 5 days per week for 2 weeks; format: organism-based; details: in vivo
In short: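 Maximum tolerated dose study in SCID mice. Compound was given intravenously at 15 or 25 mg/kg, daily, 5 days a week for 2 weeks. Body weight loss and other signs of toxicity were monitored during and after treatment.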

[10] = test system: NCI-H146; assay: Induction of apoptosis in human NCI-H146 cells xenografted in SCID mouse assessed as increase in PARP cleavage at 15 mg/kg, iv after 3 to 6 hrs by Western blotting analysis; format: functional, organism-based; parameters: dose 15 mg/kg
In short: (§4)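 SCID mice bearing subcutaneous H146 xenografts of about 100 mm³ got a single intravenous dose of 15 mg/kg or vehicle. Tumors were harvested at 3, 6 or 24 h. Western blot then measured total and cleaved PARP and caspase-3.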

[11] = test system: Mus musculus; assay: Toxicity in SCID mouse 15 mg/kg, iv administered 5 days per week for 2 weeks; format: organism-based; parameters: dose 15 mg/kg, route intravenous; details: in vivo; in short: as §3
[12] = target: Induced myeloid leukemia cell differentiation protein Mcl-1 (Homo sapiens, UniProt Q07820); assay: Binding affinity to MCL1 (unknown origin) after 2 hrs by fluorescence polarization assay; in short: as §2
[13] = test system: Mus musculus; assay: Toxicity in SCID mouse assessed as weight loss at 25 mg/kg, iv administered 5 days per week for 2 weeks relative to control; format: organism-based; parameters: dose 25 mg/kg, route intravenous; details: in vivo; in short: as §3
[14] = test system: NCI-H146; assay: Induction of apoptosis in human NCI-H146 cells xenografted in SCID mouse assessed as increase in caspase-3 cleavage at 15 mg/kg, iv after 3 to 6 hrs by Western blotting analysis; format: functional, organism-based; parameters: dose 15 mg/kg; in short: as §4

Sequence of Apoptosis regulator Bcl-2 (P10415 whole entry): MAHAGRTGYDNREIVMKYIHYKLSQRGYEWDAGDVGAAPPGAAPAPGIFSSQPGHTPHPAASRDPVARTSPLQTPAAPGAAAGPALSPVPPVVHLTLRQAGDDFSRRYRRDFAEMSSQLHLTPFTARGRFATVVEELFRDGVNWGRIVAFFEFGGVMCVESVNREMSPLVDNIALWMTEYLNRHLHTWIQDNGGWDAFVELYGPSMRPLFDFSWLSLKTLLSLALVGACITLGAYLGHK
Sequence of Bcl-2-like protein 1 (Q07817 whole entry): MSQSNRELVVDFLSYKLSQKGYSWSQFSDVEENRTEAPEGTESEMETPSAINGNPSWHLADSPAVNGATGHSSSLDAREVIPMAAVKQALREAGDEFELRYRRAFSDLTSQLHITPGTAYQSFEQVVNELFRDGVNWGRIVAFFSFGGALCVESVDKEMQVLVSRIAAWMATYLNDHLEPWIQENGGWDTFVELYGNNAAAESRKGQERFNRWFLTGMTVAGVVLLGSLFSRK
Sequence of Induced myeloid leukemia cell differentiation protein Mcl-1 (Q07820 whole entry): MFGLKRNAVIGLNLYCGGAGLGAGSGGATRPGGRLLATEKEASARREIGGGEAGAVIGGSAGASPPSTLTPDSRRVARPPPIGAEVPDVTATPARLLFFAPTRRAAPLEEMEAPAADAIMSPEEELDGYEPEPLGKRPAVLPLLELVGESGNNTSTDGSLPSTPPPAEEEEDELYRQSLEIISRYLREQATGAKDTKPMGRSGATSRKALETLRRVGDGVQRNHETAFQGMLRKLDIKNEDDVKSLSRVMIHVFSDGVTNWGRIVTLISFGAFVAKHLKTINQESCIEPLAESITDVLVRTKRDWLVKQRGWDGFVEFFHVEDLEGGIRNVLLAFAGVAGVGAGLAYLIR

Structure (SMILES)	IC50 [4]	IC50 [5]	IC50 [6]	other results
CC1(C)CCC(c2ccc(Cl)cc2)=C(CN2CCN(c3ccc(C(=O)NS(=O)(=O)c4ccc(N[C@H](CCN5CCOCC5)CSc5ccccc5)c(S(=O)(=O)C(F)(F)F)c4)cc3)CC2)C1 [NAVITOCLAX]	–	–	–	IC50 [1]: 26.6 nM; IC50 [2]: 38.4 nM; IC50 [3]: 54.2 nM
CCn1c(C)c(C(=O)NS(C)(=O)=O)c(-c2cccc(N3CCN(c4ccc(NS(=O)(=O)c5ccc(N[C@H](CCN(C)C)CSc6ccccc6)c([N+](=O)[O-])c5)cc4)CC3)c2)c1-c1ccc(Cl)cc1	7 nM	1.8 nM	4.8 nM	Activity [7]: < 5%; IC50 [1]: 8.2 nM; Activity [8]: Active; IC50 [2]: 7.9 nM; MTD at 2 weeks [9]: 15 mg/kg; Activity [10]: Active; Activity [11]: Non-toxic; IC50 [12]: > 2000 nM; IC50 [3]: 11.1 nM; Activity [13]: 10%; Activity [14]: Active
CN(C)CC[C@H](CSc1ccccc1)Nc1ccc(S(=O)(=O)Nc2ccc(N3CCN(c4cccc(-c5c(-c6ccc(Cl)cc6)nn(C)c5C(=O)O)c4)CC3)cc2)cc1[N+](=O)[O-]	5.9 nM	3.7 nM	541 nM	–
Cc1c(C(=O)NS(C)(=O)=O)c(-c2cccc(N3CCN(c4ccc(NS(=O)(=O)c5ccc(N[C@H](CCN(C)C)CSc6ccccc6)c([N+](=O)[O-])c5)cc4)CC3)c2)c(-c2ccc(Cl)cc2)n1C	–	0.9 nM	38 nM	–
Cc1c(Cl)c(-c2cccc(N3CCN(c4ccc(NS(=O)(=O)c5ccc(N[C@H](CCN(C)C)CSc6ccccc6)c([N+](=O)[O-])c5)cc4)CC3)c2)c(-c2ccc(Cl)cc2)n1C	12 nM	260 nM	> 1000 nM	–
CN(C)CC[C@H](CSc1ccccc1)Nc1ccc(S(=O)(=O)Nc2ccc(N3CCN(c4cccc(-c5ccnn5-c5ccc(Cl)cc5)c4)CC3)cc2)cc1[N+](=O)[O-]	32 nM	110 nM	> 10000 nM	–
CCCn1c(C)c(C(=O)O)c(-c2cccc(N3CCN(c4ccc(NS(=O)(=O)c5ccc(N[C@H](CCN(C)C)CSc6ccccc6)c([N+](=O)[O-])c5)cc4)CC3)c2)c1-c1ccc(Cl)cc1	8.2 nM	10 nM	42 nM	–
Cc1c(C(F)(F)F)c(-c2cccc(N3CCN(c4ccc(NS(=O)(=O)c5ccc(N[C@H](CCN(C)C)CSc6ccccc6)c([N+](=O)[O-])c5)cc4)CC3)c2)c(-c2ccc(Cl)cc2)n1C	13 nM	271 nM	> 1000 nM	–
CN(C)CC[C@H](CSc1ccccc1)Nc1ccc(S(=O)(=O)Nc2ccc(N3CCN(c4cccc(-c5c(C(=O)O)c(Cl)n(C)c5-c5ccc(Cl)cc5)c4)CC3)cc2)cc1[N+](=O)[O-]	4.7 nM	1.5 nM	100 nM	–
Cc1c(C#N)c(-c2cccc(N3CCN(c4ccc(NS(=O)(=O)c5ccc(N[C@H](CCN(C)C)CSc6ccccc6)c([N+](=O)[O-])c5)cc4)CC3)c2)c(-c2ccc(Cl)cc2)n1C	4.5 nM	17 nM	491 nM	–
CN(C)CC[C@H](CSc1ccccc1)Nc1ccc(S(=O)(=O)Nc2ccc(N3CCN(c4cccc(-c5c(C(=O)NS(C)(=O)=O)cnn5-c5ccc(Cl)cc5)c4)CC3)cc2)cc1[N+](=O)[O-]	5 nM	5.4 nM	> 1000 nM	–
CN(C)CC[C@H](CSc1ccccc1)Nc1ccc(S(=O)(=O)Nc2ccc(N3CCN(c4cccc(-c5cnoc5-c5ccc(Cl)cc5)c4)CC3)cc2)cc1[N+](=O)[O-]	22 nM	350 nM	> 10000 nM	–
Cc1cc(-c2cccc(N3CCN(c4ccc(NS(=O)(=O)c5ccc(N[C@H](CCN(C)C)CSc6ccccc6)c([N+](=O)[O-])c5)cc4)CC3)c2)c(-c2ccc(Cl)cc2)n1C	–	–	> 10000 nM	–
CN(C)CC[C@H](CSc1ccccc1)Nc1ccc(S(=O)(=O)NC(=O)c2ccc(N3CCN(Cc4ccccc4-c4ccc(Cl)cc4)CC3)cc2)cc1[N+](=O)[O-] [ABT 737]	–	–	–	IC50 [1]: 54 nM; IC50 [2]: 138 nM; IC50 [3]: 173 nM
CN(C)CC[C@H](CSc1ccccc1)Nc1ccc(S(=O)(=O)Nc2ccc(N3CCN(c4cccc(-c5c(C(=O)NS(C)(=O)=O)ncn5-c5ccc(Cl)cc5)c4)CC3)cc2)cc1[N+](=O)[O-]	8.3 nM	3.8 nM	> 1000 nM	–
CN(C)CC[C@H](CSc1ccccc1)Nc1ccc(S(=O)(=O)Nc2ccc(N3CCN(c4cccc(-c5cnn(C)c5-c5ccc(Cl)cc5)c4)CC3)cc2)cc1[N+](=O)[O-]	15 nM	210 nM	> 10000 nM	–

More lines, main results first:

IC50 [4]	IC50 [5]	Structure (SMILES)	IC50 [6]	other results
18 nM	46 nM	CN(C)CC[C@H](CSc1ccccc1)Nc1ccc(S(=O)(=O)Nc2ccc(N3CCN(c4cccc(-c5cncn5-c5ccc(Cl)cc5)c4)CC3)cc2)cc1[N+](=O)[O-]	> 10000 nM	–
9.4 nM	5.6 nM	Cc1c(C(=O)N2CC(C)(O)C2)c(-c2cccc(N3CCN(c4ccc(NS(=O)(=O)c5ccc(N[C@H](CCN(C)C)CSc6ccccc6)c([N+](=O)[O-])c5)cc4)CC3)c2)c(-c2ccc(Cl)cc2)n1C	66 nM	–
16 nM	23 nM	CCCCn1c(C)c(C(=O)O)c(-c2cccc(N3CCN(c4ccc(NS(=O)(=O)c5ccc(N[C@H](CCN(C)C)CSc6ccccc6)c([N+](=O)[O-])c5)cc4)CC3)c2)c1-c1ccc(Cl)cc1	67 nM	–
–	2 nM	CCn1c(C)c(C(=O)O)c(-c2cccc(N3CCN(c4ccc(NS(=O)(=O)c5ccc(N[C@H](CCN(C)C)CSc6ccccc6)c([N+](=O)[O-])c5)cc4)CC3)c2)c1-c1ccc(Cl)cc1	–	–
15 nM	7.5 nM	Cc1c(C(=O)N[C@H]2C[C@@](C)(O)C2)c(-c2cccc(N3CCN(c4ccc(NS(=O)(=O)c5ccc(N[C@H](CCN(C)C)CSc6ccccc6)c([N+](=O)[O-])c5)cc4)CC3)c2)c(-c2ccc(Cl)cc2)n1C	12 nM	–
4.7 nM	3.8 nM	Cc1oc(-c2ccc(Cl)cc2)c(-c2cccc(N3CCN(c4ccc(NS(=O)(=O)c5ccc(N[C@H](CCN(C)C)CSc6ccccc6)c([N+](=O)[O-])c5)cc4)CC3)c2)c1C(=O)O	199 nM	–
6 nM	1.1 nM	CN(C)CC[C@H](CSc1ccccc1)Nc1ccc(S(=O)(=O)Nc2ccc(N3CCN(c4cccc(-c5c(C(=O)O)c(C(F)(F)F)n(C)c5-c5ccc(Cl)cc5)c4)CC3)cc2)cc1[N+](=O)[O-]	496 nM	–
6.1 nM	7.1 nM	CN(C)CC[C@H](CSc1ccccc1)Nc1ccc(S(=O)(=O)Nc2ccc(N3CCN(c4cccc(-c5c(C(=O)O)nn(C)c5-c5ccc(Cl)cc5)c4)CC3)cc2)cc1[N+](=O)[O-]	> 1000 nM	–
26 nM	140 nM	CN(C)CC[C@H](CSc1ccccc1)Nc1ccc(S(=O)(=O)Nc2ccc(N3CCN(c4cccc(-c5cn(C)nc5-c5ccc(Cl)cc5)c4)CC3)cc2)cc1[N+](=O)[O-]	> 10000 nM	–
–	1.3 nM	Cc1c(C(=O)O)c(-c2cccc(N3CCN(c4ccc(NS(=O)(=O)c5ccc(N[C@H](CCN(C)C)CSc6ccccc6)c([N+](=O)[O-])c5)cc4)CC3)c2)c(-c2ccc(Cl)cc2)n1C	–	–
14 nM	19 nM	Cc1c(C(N)=O)c(-c2cccc(N3CCN(c4ccc(NS(=O)(=O)c5ccc(N[C@H](CCN(C)C)CSc6ccccc6)c([N+](=O)[O-])c5)cc4)CC3)c2)c(-c2ccc(Cl)cc2)n1C	245 nM	–
